Assay results of several laboratories.
Compare with care: the assays were run in different laboratories.

| Compound | assay | conditions | chromatographic logD |
| --- | --- | --- | --- |
| N#CC(c1ccc(CNc2cccc3c2CN(C2CCC(=O)NC2=O)C3=O)cc1)N1CCOCC1 (stereo not shown) | HPLC | pH 7.4 | 2 |
| Cc1cc(NC(=O)Nc2ccc3c(c2)OC(F)(F)O3)cc(C(F)(F)F)n1 | HPLC | pH 7.4 | 4.3 |
| CO[C@H](C(=O)N1Cc2c(-c3ccc(C(=O)N4CCCc5ccccc54)cc3)cnn2C[C@H]1C(C)C)c1ccccc1 (single isomer, unassigned) | HPLC | pH 7.4 | 5.4 |
| CCOC(=O)C1=C(C)N/C(=C/c2cc(C)n(-c3cccnc3)c2C)C1=O | HPLC | pH 7.4 | 1.9 |
| C[C@@H]1Cn2ncc(-c3ccc(C(=O)N4CCCc5ccccc54)cc3)c2CN1C(=O)[C@H](C)c1ccccc1 | HPLC | pH 7.4 | 5.2 |
| CCOC(=O)C1=C(C)N/C(=C/c2cc(C)n(-c3ccc(CN4CCOCC4)cc3)c2C)C1=O | HPLC | pH 7.4 | 2.5 |
| O=C(Nc1ccnc(C(F)(F)F)c1)Nc1cccc2c1OC(F)(F)O2 | HPLC | pH 7.4 | 3.6 |
| CC1=C(C#N)[C@@H](c2ccc(C#N)cc2S(C)(=O)=O)NC(=O)N1c1cccc(C(F)(F)F)c1 | HPLC | pH 7.5 | 2.7 |
| COc1ccc(-c2nc(C(=O)Nc3cccc(-c4nnc5n4CCCCC5)c3)cs2)cc1OC | – | pH 7.4 | 4.8 |
| CC(C)(C)C1=CC(=NNC(=O)c2ccc([N+](=O)[O-])cc2)C=C(C(C)(C)C)C1=O | HPLC | pH 7.4 | 4.9 |
| CCOC(=O)C1=C(C)N/C(=C/c2cc(CC)n(-c3ccccc3C(F)(F)F)c2CC)C1=O | HPLC | pH 7.4 | 3.6 |
| CC(C)[C@@H]1Cn2ncc(-c3ccc(C(=O)N4CCCc5ccccc54)cc3)c2CN1C(=O)Cc1ccccc1 | HPLC | pH 7.4 | 5.3 |
| Cn1c(-c2nc3cc(C(=O)N4CCCC(N)C4)ccc3n2C)cc2ccccc21 (stereo not shown) | HPLC | pH 7.4 | 2.8 |
| Cc1oc(-c2ccccc2)nc1C(=O)NCCN1CCCCCC1=O | – | pH 7.4 | 4.5 |
| CCOC(=O)C1=C(C)N/C(=C/c2ccn(-c3ccccc3C(F)(F)F)c2)C1=O | HPLC | pH 7.4 | 3 |
| CC1=C(C#N)[C@@H](c2ccc(C#N)cc2)NC(=O)N1c1cccc(C(F)(F)F)c1 | HPLC | pH 7.5 | 2.8 |
| CCOC(=O)C1=C(C)N/C(=C/c2cc(C)n(-c3ccc(CN4CCCCC4)cc3)c2C)C1=O | HPLC | pH 7.4 | 2.7 |
| O=C(Nc1ccccc1C(=O)NC1CC1)c1cccc(N2CCCC2=O)c1 | – | pH 7.4 | 4 |
| CCOC(=O)C1=C(C)N/C(=C/c2cc(C)n(-c3ccc(S(=O)(=O)C(F)(F)F)cc3)c2C)C1=O | HPLC | pH 7.4 | 3.4 |
| CO[C@@H](C(=O)N1Cc2c(-c3ccc(C(=O)N4CCCc5ccccc54)cc3)cnn2C[C@H]1C(C)C)c1cnn(C)c1 (single isomer, unassigned) | HPLC | pH 7.4 | 4.1 |
| CCOC(=O)C1=C(C)N/C(=C/c2cc(C)n(-c3ccc(CN(C)C)cc3)c2C)C1=O | HPLC | pH 7.4 | 2.1 |
| C[C@@H]1Cn2ncc(-c3ccc(C(=O)N4CCCc5ccccc54)cc3)c2CN1C(=O)Cc1ccccc1 | HPLC | pH 7.4 | 4.9 |
